Measurements: ChEMBL document CHEMBL1140584, “Novel potent organoselenium compounds as cytotoxic agents in prostate cancer cells” (Bioorg Med Chem Lett, 2007)
pIC50: −log10 of the molar value.

System: PC-3
Test: Cytotoxicity against human PC3 cells at 2 to 10 uM by MTT assay
Format: functional, cell-based
Settings: not given
Procedure, shortened: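 PC-3 cells (ATCC, tumorigenic metastatic prostate cancer) grown in RPMI 1640 with Glutamax, 10% FBS and 1% penicillin–streptomycin. Seeded at 5·10³ cells/well in complete medium and incubated overnight at 37 °C, 5% CO₂ before compound addition. MTT formazan absorbance read at 570 nm. Percentage viable cells relative to untreated controls used to derive IC50.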
For `CC[Se]/C(=N\C(=O)c1ccccc1)NC(=O)c1ccccc1`, the pIC50 was < 5.00. With `CS/C(=N\C(=O)c1cccnc1Cl)NC(=O)c1cccnc1Cl` the pIC50 was < 5.00. In the case of `C[Se]/C(=N\C(=O)c1ccc(Cl)nc1)NC(=O)c1ccc(Cl)nc1`, the pIC50 was 5.04. In the case of `CC(C)[Se]/C(=N\C(=O)c1ccccc1)NC(=O)c1ccccc1`, the pIC50 was < 5.00. For `COc1cc(OC)cc(C(=O)/N=C(/NC(=O)c2cc(OC)cc(OC)c2)[Se]C)c1`, the pIC50 was 5.19. For `CS/C(=N\C(=O)c1ccccc1)NC(=O)c1ccccc1`, the pIC50 was < 5.00. For `CS/C(=N\C(=O)c1ccc(Cl)cc1)NC(=O)c1ccc(Cl)cc1`, the pIC50 was < 5.00. Work on `C[Se]/C(=N\C(=O)c1ccc(Cl)cc1)NC(=O)c1ccc(Cl)cc1` yielded a pIC50 of 5.12. In the case of `C[Se]/C(=N\C(=O)c1ccc(C)cc1)NC(=O)c1ccc(C)cc1`, the pIC50 was 5.73. With `CC(C)[Se]/C(=N\C(=O)c1ccc(Cl)cc1)NC(=O)c1ccc(Cl)cc1` the pIC50 was < 5.00. With `C[Se]/C(=N\C(=O)c1ccc([N+](=O)[O-])cc1)NC(=O)c1ccc([N+](=O)[O-])cc1` the pIC50 was < 5.00. For `C[Se]/C(=N\C(=O)c1ccc(C#N)cc1)NC(=O)c1ccc(C#N)cc1`, the pIC50 was < 5.00. For `CS/C(=N\C(=O)c1ccc(C)cc1)NC(=O)c1ccc(C)cc1`, the pIC50 was < 5.00. In the case of `C[Se]/C(=N\C(=O)c1ccc(C(F)(F)F)cc1)NC(=O)c1ccc(C(F)(F)F)cc1`, the pIC50 was < 5.00. In the case of `C[Se]/C(=N\C(=O)c1ccc(C(C)(C)C)cc1)NC(=O)c1ccc(C(C)(C)C)cc1`, the pIC50 was < 5.00. `C[Se]/C(=N\C(=O)c1ccccc1)NC(=O)c1ccccc1` showed a pIC50 of 5.60. In the case of `COc1cc(OC)cc(C(=O)/N=C(/NC(=O)c2cc(OC)cc(OC)c2)[Se]C(C)C)c1`, the pIC50 was < 5.00. With `C[Se](=O)O` [METHYLSELENINIC ACID] the pIC50 was 5.08.

System: not listed separately
Test: Toxicity against human RWPE1 cells at 2 to 10 uM by MTT assay
Format: cell-based, RWPE-1
Settings: read-out: LD50 (the source's name)
Procedure, shortened: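 Non-tumorigenic human prostate RWPE-1 cells (ATCC) kept in keratinocyte-SFM supplemented with 1% FBS and 1% penicillin–streptomycin. MTT read-out as formazan absorbance at 570 nm. Viability expressed as percentage of untreated control cells and used to derive IC50.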
In the case of `C[Se]/C(=N\C(=O)c1ccc(Cl)nc1)NC(=O)c1ccc(Cl)nc1`, the CC50 was > 10 µM. With `C[Se]/C(=N\C(=O)c1ccc(C)cc1)NC(=O)c1ccc(C)cc1` the CC50 was > 10 µM. With `C[Se]/C(=N\C(=O)c1ccccc1)NC(=O)c1ccccc1` the CC50 was 4.1 µM.
